Keap1-Nrf2 PPI: inhibitors of human Keap1-Nrf2 protein-protein interaction; AID 504523; 340,000 compounds, 0.15% hits; inhibition, % at 9.4 µM; Q14145; Keap1 Kelch-Nrf2 peptide fluorescence polarization, 1536-well; in the data active = inhibition above about 12%;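 also: human Keap1 Kelch domain with fluorescein labeled Nrf2 9mer peptide probe; 0% = neutral control wells and 100% = peptide positive control; higher means more block of Keap1 binding to Nrf2 peptide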
Target sequence (Q14145 whole entry, looked up, the tested form may be a part): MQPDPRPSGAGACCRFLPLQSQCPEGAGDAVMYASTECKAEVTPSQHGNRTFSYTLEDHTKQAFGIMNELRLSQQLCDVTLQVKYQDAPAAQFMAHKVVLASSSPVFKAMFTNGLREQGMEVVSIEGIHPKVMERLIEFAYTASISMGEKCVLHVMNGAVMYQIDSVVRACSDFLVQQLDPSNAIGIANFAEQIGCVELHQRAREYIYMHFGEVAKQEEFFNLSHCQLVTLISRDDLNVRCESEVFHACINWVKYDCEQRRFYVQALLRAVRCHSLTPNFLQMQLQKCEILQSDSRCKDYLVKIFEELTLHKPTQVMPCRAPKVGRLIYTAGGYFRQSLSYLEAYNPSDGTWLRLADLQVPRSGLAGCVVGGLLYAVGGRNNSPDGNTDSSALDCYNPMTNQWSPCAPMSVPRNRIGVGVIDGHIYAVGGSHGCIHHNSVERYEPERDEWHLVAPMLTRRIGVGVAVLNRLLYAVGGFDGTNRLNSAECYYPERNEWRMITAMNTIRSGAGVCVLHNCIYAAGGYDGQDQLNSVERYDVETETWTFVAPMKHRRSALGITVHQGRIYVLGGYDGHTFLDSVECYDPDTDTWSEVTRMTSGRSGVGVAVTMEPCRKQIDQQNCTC
CAL PDZ FP-1: CAL PDZ (human) peptide binding inhibition | Q9HD26 | purified CAL PDZ, TMR-peptide fluorescence polarization, 1 h | inhibition, % at 24.9 µM | 300,000 compounds, 0.92% hits | AID 602252;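 active = mean inhibition of at least 30% with at least half of replicates also reaching 30%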;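 also: 0% = DMSO neutral control and 100% = excess unlabeled competitor peptide PRC23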
RTF Ca sens inh: cardiac RTF calcium desensitization. IANBD-labeled cardiac RTF, Ca2+ fluorescence. 340,000 compounds, 0.12% hits. P19429+P45379. inhibition, % at 7.15 µM. AID 493244;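 active = inhibition above the mean inhibition of all tested compounds plus 3 SD, cut at about 17% in these data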;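 also: assay run at fixed EC70 calcium of 1.6 mM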
C-LANA FP: inhibitors of KSHV LANA C-terminal domain DNA binding. 340,000 compounds, 0.078% hits. AID 504423. inhibition, % at 9 µM. MBP-C-LANA/FAM-LBS DNA binding, fluorescence polarization;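 active = highest replicate inhibition at or above 60% at 9 µM, even if other replicates fall short; inactive = all replicates below 60% inhibition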;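 also: 0% = neutral control wells and 100% = 4 µM acridine orange control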
RTF Ca sens act: cardiac RTF calcium sensitization; P19429+P45379; 340,000 compounds, 0.24% hits; IANBD-labeled TnC RTF fluorescence at EC20 calcium; 0% EC20 calcium, 100% full calcium; AID 493008; activation, % at 7.2 µM;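 active = activation above the mean over all tested compounds plus 3 SD, cut at about 30% in these data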;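 also: rise in fluorescence read as greater calcium sensitivity of cardiac thin filaments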
CAL PDZ FP-2: inhibitors of human CAL PDZ peptide binding | AID 504414 | purified CAL PDZ, TMR-peptide fluorescence polarization, 1 h | 330,000 compounds, 0.02% hits | inhibition, % at 20 µM;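 active = highest replicate inhibition of at least 40%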;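 also: plate controls were DMSO neutral control wells for no effect and unlabeled competitor peptide control wells for full effect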
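Material: tagged CAL PDZ domain; buffer or medium: 25 mM sodium phosphate pH 7.4, 150 mM NaCl, TCEP, IgG, Thesit; compound dosing: single point, 20 µM; schedule: 1 h incubation at room temperature before polarization reading; measured by: FP readout, S and P plane fluorescence; read-out basis: percent inhibition from loss of millipolarization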
The depositor's hits bear a star; i = inactive; . = no result shown. Rows were chosen to be rich in hits. Some 1.3% of all compounds tested hit in one or more screens of this group.

SMILES | Keap1-Nrf2 PPI | CAL PDZ FP-1 | RTF Ca sens inh | C-LANA FP | RTF Ca sens act | CAL PDZ FP-2
CCCNC(=O)CCc1c(C)nc2nc(-c3cc(OC)cc(OC)c3)nn2c1C | -1 | 46* | -10 | 1 | 2 | -1
COc1ccc(C(=O)N(C)Cc2cnn(Cc3ccccc3)c2)cc1S(=O)(=O)N1CCOCC1 | -1 | -32 | 4 | 1 | -1 | -2
Fc1ccc(CCNc2ncnc3[nH]ncc23)cc1 | 0 | . | 2 | 0 | 3 | -1
Cc1cccc(C(=O)OC(C)C(=O)N2CCc3ccccc3C2)c1C (centres undefined) | 2 | 52* | -4 | 1 | 0 | -1
CCOC(=O)Nc1ccc(NCc2ccc(F)cc2)nc1N | -6 | -1 | -67 | 17 | 72* | 1
CC(C)CNC(=O)COC(=O)CCC(=O)c1ccc(Cl)cc1 | -5 | 13 | -3 | -2 | -3 | 41*
Cc1oc(S(=O)(=O)N2CCCCC2)cc1NC(=O)Nc1ccc(F)cc1 | -1 | 45* | 1 | -1 | 6 | -1
CC(=O)Nc1ccc2c(O)cc(S(=O)(=O)O)cc2c1 | 1 | -27 | -5 | 12 | 1 | -1
COc1ccc(NC(=O)c2cccc(S(=O)(=O)N3CCCC3)c2)cc1OC | 0 | 77* | -3 | 1 | -1 | 0
Cc1cc(Br)cc(Cl)c1OC(=O)c1ccncc1 | -1 | 47* | 14 | 1 | 2 | -2
COc1ccc(Cl)cc1NC(=O)C/C(C)=N/NC(=O)COc1ccc(C)cc1 | -3 | 6 | -10 | -1 | -1 | 0
Cc1nc(SCC(=O)N2CCN(C(=O)c3ccco3)CC2)c2c(C)c(C)sc2n1 | 3 | 31* | 2 | 0 | 4 | .
O=C(c1cnsn1)N1CCCC(Nc2ccc(F)c(F)c2)C1 (centres undefined) | -7 | 2 | -1 | -1 | -2 | -1
CC(C)[C@H](NC(=O)OCc1ccccc1)C(=O)OCC(=O)N1CCN(c2ccc(F)cc2)CC1 | 5 | 1 | -3 | -1 | 3 | 1
CN1CCS/C1=C/C=C1/SC(=S)N(Cc2ccccc2)C1=O | -22 | -3 | -119 | -2 | 96* | -2
O=C(NCCc1ccc(Cl)cc1)c1ccc(CNc2c(N3CCOCC3)c(=O)c2=O)cc1 | -3 | 0 | -2 | -1 | 2 | -3
C1=C(c2ccc(-c3ccccc3)cc2)Nc2ncnn2C1c1ccco1 (centres undefined) | 6 | -3 | -425 | 27 | 336* | 0
CC1=CC2=C(OC1N(C)C)c1cccc3cccc(c13)C2=O (centres undefined) | 1 | 39* | -17 | 3 | 7 | .
O=C(COC(=O)c1ccc(O)cc1)Nc1ccc2c(c1)OCCO2 | -3 | -3 | 3 | 3 | 30* | -2
COc1ccc(C(=O)NCc2nnc(SCC(=O)Nc3ccccc3F)o2)cc1 | -5 | -1 | -19 | 3 | 6 | -1
CCOc1ccc(C(=O)NNC(=O)CNC(=O)c2ccc(C)s2)cc1OC | -7 | -2 | -11 | -1 | -3 | -1
Nn1c(SCC(=O)NCCc2ccc(F)cc2)nnc1C1CCCCC1 | -1 | -3 | 0 | 0 | -5 | 0
Cc1cccc(CS(=O)(=O)Cc2ccc(C(=O)O)o2)c1 | -3 | 75* | 3 | -1 | 0 | -1
COc1ccc(N(C(=O)c2snc(C(N)=O)c2N)C(C(=O)NCc2ccccc2)c2ccc(O)cc2)cc1 (centres undefined) | -1 | 51* | -12 | 0 | -6 | 0
CCCCn1c(N)c(N(C)C(=O)C2CCCC2)c(=O)[nH]c1=O | -4 | 43* | -2 | 3 | 0 | 0
N#CCC(=O)Nc1ccc(C(=O)OCC(=O)NC(=O)NCc2ccco2)cc1 | -2 | 2 | -2 | -1 | -4 | 0
Cc1ccc(NC(=O)/C(C#N)=C/c2cn(CC(=O)NCc3ccco3)c3ccccc23)cc1C | -8 | -8 | -15 | -5 | 6 | .

Bioassay records from PubChem.
